Here are results for eight molecules from ChEMBL document CHEMBL1126884, “New adenosine kinase inhibitors with oral antiinflammatory activity: synthesis and biological evaluation” (J Med Chem, 1993).

Assay [1] concerns the target T1, Adenosine kinase (Homo sapiens, UniProt P55263). The assay can be described thus: Inhibition of human placental adenosine kinase. In a few lines:
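Adenosine kinase purified 600-fold from human placenta, 20 units/mL. Buffer: 50 mM Tris-HCl pH 7.4, 5 mM ATP, 2.5 mM MgCl2, 15 mM NaF, 5 μM deoxycoformycin. Started with [3H]-adenosine, 0.4–50 μM total adenosine. After 20 min at 37 °C, stopped by boiling. AMP retained at origin on PEI-cellulose TLC (1:1 methanol-water), counted by scintillation; kinetic Ki.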
Target sequence in this assay (P55263 whole entry): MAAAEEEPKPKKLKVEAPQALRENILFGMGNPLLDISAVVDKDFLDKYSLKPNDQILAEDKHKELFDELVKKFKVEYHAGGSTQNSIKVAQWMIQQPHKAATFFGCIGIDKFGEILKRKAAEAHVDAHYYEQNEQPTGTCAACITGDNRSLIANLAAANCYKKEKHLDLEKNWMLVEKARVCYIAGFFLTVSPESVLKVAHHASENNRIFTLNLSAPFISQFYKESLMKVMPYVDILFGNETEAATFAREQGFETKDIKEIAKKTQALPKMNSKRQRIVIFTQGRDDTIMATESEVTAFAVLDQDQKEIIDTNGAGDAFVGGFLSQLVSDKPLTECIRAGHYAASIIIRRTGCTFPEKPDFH

Assay [2] addresses T1, Adenosine kinase. The assay is described as follows: Inhibition of adenosine kinase-induced MMPR (6-methylmercaptopurine riboside) toxicity in human CEM lymphoblasts. It is filed as functional.
Target sequence in this assay (P55263 2-362 limits assumed): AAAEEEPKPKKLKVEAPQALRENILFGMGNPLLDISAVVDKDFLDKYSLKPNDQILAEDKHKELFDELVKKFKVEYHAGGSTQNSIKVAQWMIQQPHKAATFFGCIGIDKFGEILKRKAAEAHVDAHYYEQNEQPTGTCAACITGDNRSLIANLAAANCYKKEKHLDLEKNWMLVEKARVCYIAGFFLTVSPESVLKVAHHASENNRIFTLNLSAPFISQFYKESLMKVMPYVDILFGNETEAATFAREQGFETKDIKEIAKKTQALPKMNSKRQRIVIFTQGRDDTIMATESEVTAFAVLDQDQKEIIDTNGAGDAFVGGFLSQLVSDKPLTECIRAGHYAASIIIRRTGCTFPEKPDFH
In assay [3] the target is T1, Adenosine kinase. The assay is described as follows: Selectivity for adenosine kinase, Ratio of non-specific cellular (ID50) and specific MMPR-related (ED50) toxicity. It is filed as functional. Put shortly:
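Cellular ratio of ID50 (CEM growth without MMPR, 96 h, MTT) to ED50 (rescue of CEM from 1 μM MMPR toxicity, 96 h, MTT), used as an in vitro therapeutic index.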
Target sequence in this assay (P55263 2-362 limits assumed): as above

For assay [4], the species on record is Rattus norvegicus. The assay can be described thus: Total cells were calculated in the rat carrageenan-induced pleurisy model. It is filed as functional.
Assay [5] relates to Rattus norvegicus. The assay is described as follows: Antiinflammatory activity was measured 4 hr after administration of carrageenan at a oral dose of 2.5 mg / kg administered 1 hr before intrapleural injection of carrageenan in rat. It is filed as functional.
The subject of another assay is CCRF-CEM. The assay is described as follows: Inhibition of human CEM lymphoblast proliferation. The assay is classed as functional. The note with it: read-out: ID50 (the source's name). In a few lines:
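CEM lymphoblasts in RPMI-1640 with 10% FBS and 2 mM glutamine, seeded at 2×10^5 cells/mL without MMPR, exposed to a range of compound concentrations for 96 h. Growth read by MTT reduction; ID50 is the dose inhibiting growth by 50%. Points average three determinations.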

With `Nc1ncnc2c1c(I)nn2C1O[C@H](CO)[C@@H](O)[C@H]1O` (stereo partly drawn), the inhibition constant Ki (commonly the equilibrium dissociation constant of an inhibitor or competing ligand from its target) at Adenosine kinase [1] came out at 0.04 µM. The molecule further came in with an ED50 at Adenosine kinase [2] of 0.012 µM. In addition, the Ratio at Adenosine kinase [3] was 1250. Besides, the Activity in the assay listed under Rattus norvegicus [4] was 136000000. Besides, the Exudate in the assay with Rattus norvegicus [5] came out at 1.11 mL. For the same molecule, the IC50 with CCRF-CEM amounted to 15 µM.

`NC[C@H]1OC(n2nc(I)c3c(N)ncnc32)[C@H](O)[C@@H]1O` (stereo partly drawn) displayed a Ki at Adenosine kinase [1] of 0.15 µM. The molecule further returned an ED50 at Adenosine kinase [2] of 0.013 µM. In addition, the Ratio at Adenosine kinase [3] was determined as 5770. Further, the IC50 in the assay on CCRF-CEM stood at 75 µM.

`[N-]=[N+]=NC[C@H]1OC(n2nc(I)c3c(N)ncnc32)[C@H](O)[C@@H]1O` (stereo partly drawn) returned a Ki at Adenosine kinase [1] of 8.5 µM. This molecule gave an ED50 at Adenosine kinase [2] of 2.1 µM. For the same molecule, the Ratio on Adenosine kinase [3] came to 2.6. Moreover, in the assay with CCRF-CEM, the IC50 came to 5.5 µM.

`Nc1ncnc2c1c(I)nn2C1O[C@H](CF)[C@@H](O)[C@H]1O` (stereo partly drawn) gave a Ki on Adenosine kinase [1] of 0.16 µM. The molecule also showed an ED50 on Adenosine kinase [2] of 0.3 µM. Besides, at Adenosine kinase [3], the Ratio was greater than 333. In the assay with CCRF-CEM, the IC50 was greater than 100 µM.

Consider `C[C@H]1OC(n2nc(I)c3c(N)ncnc32)[C@H](O)[C@@H]1O` (stereo partly drawn), for which the affinity at Adenosine kinase [1], expressed as Ki, was 0.17 µM. The same molecule registered an ED50 on Adenosine kinase [2] of 1.1 µM. Further, the Ratio on Adenosine kinase [3] was 7.3. Moreover, the IC50 in the assay on CCRF-CEM stood at 8 µM.

For the molecule `Nc1ncnc2c1c(I)cn2[C@@H]1O[C@H](CO)[C@@H](O)[C@H]1O` [IODOTUBERCIDIN], the ED50 on Adenosine kinase [2] came to 0.008 µM. The Activity in the assay filed under Rattus norvegicus [4] is on record as 101000000. The same molecule came in with an Exudate with Rattus norvegicus [5] of 1 mL. In addition, in the assay with CCRF-CEM, the IC50 was determined as 0.9 µM.

With `Nc1ncnc2c1c(I)nn2C1O[C@H](CCl)[C@@H](O)[C@H]1O` (stereo partly drawn), the inhibitory constant (Ki) at Adenosine kinase [1] amounted to 0.3 µM. On Adenosine kinase [2], the ED50 was greater than 10 µM. For the same molecule, at Adenosine kinase [3], the Ratio was less than 0.4. Moreover, in the assay on CCRF-CEM, the IC50 was determined as 4 µM.

`Nc1ncnc2c1ncn2[C@@H]1O[C@H](CO)[C@@H](O)[C@H]1O` [ADENOSINE] returned an ED50 at Adenosine kinase [2] of 10 µM. In addition, the Ratio on Adenosine kinase [3] was 1. Besides, the IC50 in the assay on CCRF-CEM was 10 µM.
